Hits are enriched below; roughly 4.7% of the tested compounds scored in any of these assays.
RGS4 block = RGS4 inhibitors, primary screen, cell-based, HEK293 M3R inducible RGS4, calcium flux; B-score at 10 µM; Fluo-4 calcium flux; hits give high values; triggered by carbachol at its EC20; actives 0.45% (n = 310,000);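 active means B-score, a plate-corrected calcium signal, over three deviations above library mean, with baseline fluorescence within five deviations of library mean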;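 further: RGS4 expression induced by doxycycline in cells with stable M3 receptor; B-score is computed from the integrated fluorescence ratio over baseline after carbachol; higher B-score means a larger calcium signal and so more RGS4 inhibition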
KCC2 mod = KCC2 cotransporter modulators, thallium flux, primary screen, cell-based, HEK293 KCC2, FluoZin-2 fluorescence, MLSMR; Solute carrier family 12 member 5 (Homo sapiens), Q9H2X9; KCC2 cells, thallium flux FluoZin-2 fluorescence; B-score of Tl+ flux slope (higher = more flux/activation; lower = inhibition) at 10 µM; actives 2.2% (n = 190,000); AID 1456, 2008;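 active means thallium flux slope and its plate-corrected score both differing from the plate sample mean at a set confidence after two filtering rounds, in either direction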;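 further: slope of fluorescence scaled to starting intensity during 10 to 20 s after thallium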
RGS4 pot = RGS4 potentiators or activators, primary screen, cell-based, HEK293 M3R inducible RGS4, calcium flux; carbachol calcium flux Fluo4; hits give low values; B-score at 10 µM; actives 0.92% (n = 310,000); AID 463111, 2010;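 active means B-score of the integrated calcium signal more than 4 SD below the library mean, with starting fluorescence not abnormally high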;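 further: negative B-score means reduced calcium response which marks RGS4 activation or potentiation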
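Material: M3R-expressing HEK293 line, RGS4 induced by doxycycline | Schedule: Overnight RGS4 induction, 30 min dye load 37 °C, 20 min compound RT | Measured by: Fluo4 fluorescence kinetic imaging of calcium | Read-out: Integrated calcium ratio converted to B score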
MrgX1 allo act = positive allosteric modulators of MrgX1, primary screen, HEK293 cells, Fluo-4 calcium flux; actives 0.63% (n = 310,000); B-score at 10 µM; FDSS; hits give high values; Mas-related G-protein coupled receptor member X1 (Homo sapiens), Q96LB2;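 active means plate-corrected calcium response at least 3 library SD above typical, normal starting fluorescence, not activating the receptor alone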;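 further: compound read alongside a low EC10 to EC30 dose of BAM8-22 agonist; peak minus trough fluorescence over baseline measured at the second addition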
Target sequence (Q96LB2 whole entry, looked up): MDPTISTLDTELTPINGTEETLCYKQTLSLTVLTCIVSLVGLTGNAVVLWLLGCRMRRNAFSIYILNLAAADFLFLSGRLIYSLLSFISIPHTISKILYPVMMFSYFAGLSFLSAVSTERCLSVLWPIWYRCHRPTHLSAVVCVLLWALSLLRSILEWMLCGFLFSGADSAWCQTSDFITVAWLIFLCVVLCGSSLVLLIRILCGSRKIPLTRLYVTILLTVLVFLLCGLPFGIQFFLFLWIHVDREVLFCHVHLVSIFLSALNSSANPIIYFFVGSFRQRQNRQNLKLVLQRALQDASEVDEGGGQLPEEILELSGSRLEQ
MrgX1 antagonist = antagonists of human MrgX1 receptor, primary screen, HEK293 cells, Fluo-4 calcium flux | Mas-related G-protein coupled receptor member X1 (Homo sapiens), Q96LB2 | BAM8-22 antagonism; hits give low values | B-score at 10 µM | actives 1.3% (n = 310,000);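 active means calcium-response B-score plate-corrected more than 3 library SD below zero, starting fluorescence within 5 deviations, no agonist response on first addition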;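 further: peak minus trough fluorescence over baseline after final BAM8-22 challenge near maximal dose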
MrgX1 ag = agonists of human MrgX1 receptor, primary screen, HEK293 cells, Fluo-4 calcium flux; Fluo-4 calcium fluorescence, agonist mode; hits give high values; B-score at 10 µM; actives 0.44% (n = 310,000);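 active means calcium response B-score plate-corrected fluorescence ratio at least 3 library SD, with starting fluorescence B-score inside 5 SD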
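Material: MrgX1-expressing HEK293 cells; input: 15,000 cells per well; doses: test compound given as first of three sequential additions; schedule: overnight plating before 1 h dye loading; technique: Fluo-4 NW calcium-flux fluorescence, kinetic read; evaluation: baseline-normalised fluorescence change ratio, B-scored; control set: plate-wise positive and negative controls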
* hit, by the source's call; i = inactive; . = no result given.

SMILES | RGS4 block | KCC2 mod | RGS4 pot | MrgX1 allo act | MrgX1 antagonist | MrgX1 ag
Cc1nc2ccccc2c(=O)n1NC(=O)c1cccc(Cl)c1 | i | . | i | i | i | i
O=C(c1cccc(N2CCCC2=O)c1)N1CCN(c2cccc(Cl)c2)CC1 | i | . | i | i | i | i
O=C(COc1ccc(Cl)cc1Cl)NNC(=S)NCc1ccco1 | i | 3.7 | -7.1* | 13* | i | i
NC(=S)N=Nc1ccc(NN=C(N)N)cc1 | i | . | i | i | i | 31*
COc1cccc(NS(=O)(=O)c2ccc(-n3cccn3)cc2)c1 | i | . | i | i | i | i
COCCN(C(=O)COC(=O)c1ccccc1Cc1ccccc1)c1c(N)n(Cc2ccccc2)c(=O)[nH]c1=O | i | . | i | i | i | i
Cn1cc([N+](=O)[O-])c(C(=O)NNC(=O)c2ccc([N+](=O)[O-])cc2)n1 | i | 0.59 | i | i | -5.4* | i
O=C(CN1CCN(c2ccccn2)CC1)Nc1ccc(F)cc1F | i | . | i | i | i | i
CC(=O)Nc1ccc(S(=O)(=O)Nc2cccc(-c3cn4cccnc4n3)c2)cc1 | i | 0.065 | i | i | i | i
O=C(N1CCN(c2ccccn2)CC1)N1c2ccccc2Sc2ccccc21 | i | 0.037 | -7.4* | i | i | i
Cc1ccc(OCC(=O)NNC(=S)NC(=O)c2cccs2)c(C)c1 | i | . | -9* | i | i | 35*
O=C(NCc1ccncc1)C(=O)NCC1OCCN1S(=O)(=O)c1cc(F)ccc1F (centres undefined) | i | . | i | i | i | i
COc1ccccc1CNc1cc(CSc2ccc(Cl)cc2)nc(C)n1 | i | . | i | i | i | i
COc1ccc(OC)c(-c2cc(C(=O)N3CCN(c4ncccn4)CC3)c3ccccc3n2)c1 | i | -0.14 | -7.1* | i | i | i
O=C(Nc1ncc(S(=O)(=O)c2ccc([N+](=O)[O-])cc2)s1)c1cccc2ccccc12 | i | 0.85 | -7.7* | i | i | i
O=C(NC(=S)N1CCc2ccccc21)c1ccccc1Br | i | 60* | i | i | i | i
CC(=O)OC1COC(OC2C(O)C(C)OC(OC3C(OC4CCC5(C)C(CCC6(C)C5CC=C5C7CC(C)(C)CCC7(C(=O)O)CCC56C)C4(C)CO)OCC(O)C3O)C2O)C(O)C1OC(C)=O (centres undefined) | . | 0.31 | . | i | i | 219*
CC12CCC(=O)N1C(C(=O)NNC(=O)COc1cccc(C(F)(F)F)c1)CS2 (centres undefined) | i | . | i | i | i | i
Oc1ccccc1N1CCN(c2ncnc3scc(-c4ccccc4)c23)CC1 | i | . | -7.4* | i | i | i
CCOC(=O)[C@@H]1[C@H]2COc3ccc(Br)cc3[C@@H]2N2C(=O)N(c3ccc(F)cc3)C(=O)[C@]12C | i | . | i | i | i | i
COc1cc(/C=C2\C(=N)N3N=C(C(C)C)SC3=NC2=O)ccc1OCCOc1ccc(NC(C)=O)cc1 | i | . | i | 14* | i | i
COc1ccc(-c2cc(=O)c3c(O)c(OC)c(O)cc3o2)cc1 | i | -1.5 | i | i | i | i
Cc1onc(-c2ccccc2)c1C(=O)N1CCC(CO)(Cc2ccccc2)CC1 | i | . | i | i | i | i
CC(=O)N/C(=C\c1ccc(C)o1)C(=O)NCc1ccccc1 | i | . | i | i | i | i
Cc1nnc(NC(=O)c2ccc(C)c(S(=O)(=O)N3CCOCC3)c2)s1 | i | -0.77 | i | i | i | i
O=C(Nc1cccnc1)c1cc(-c2cccc(Br)c2)nc2ccccc12 | i | . | -7.1* | i | i | i

Screens (PubChem)
